# Experimental data as given in ChEMBL document CHEMBL2046339, “Synthesis and evaluation of novel tropane derivatives as potential PET imaging agents for the dopamine transporter” (Bioorg Med Chem Lett, 2012).
# How the values were obtained:
# [1] = 1-Octanol-sodium phosphate buffer partition coefficient, log P of the compound at pH 7.4 after 4 mins; format: physicochemical
# Procedure, shortened: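 Radiolabelled compound added to 3 g 1-octanol and 3 g NaH2PO4 buffer, pH 7.4. Mixture vortexed 1 min and centrifuged 3 min. Octanol layer removed and partition repeated two more times. log P taken from the ratio of counts/mL in octanol vs buffer after the third partition.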
# Striatum = test: Biodistribution in Sprague-Dawley rat striatum at 30 uCi, iv measured after 30 mins by gamma counting; format: ADME, organism-based; conditions: in vivo, 0.5 h
# Procedure, shortened: (§1)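 Normal male Sprague-Dawley rats (n = 3) received 30 μCi of the 18F tracer iv per rat and were sacrificed at 30 min. Organs removed, weighed and gamma counted. Striatum, hippocampus, cerebellum, cortex and hypothalamus dissected and counted separately. %dose/g calculated against diluted aliquots of the injected dose; mean ± S.D. of 3 rats.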
# Lung = test: Biodistribution in Sprague-Dawley rat lung at 30 uCi, iv measured after 30 mins by gamma counting; format: ADME, organism-based; conditions: in vivo, 0.5 h; procedure, shortened: as §1
# Hippocampus = test: Biodistribution in Sprague-Dawley rat hippocampus at 30 uCi, iv measured after 30 mins by gamma counting; format: ADME, organism-based; conditions: in vivo, 0.5 h; procedure, shortened: as §1
# Nucleic Acid [2] = test: Ratio of drug uptake in striatum to cerebellum of Sprague-Dawley rat at 30 uCi, iv measured after 30 mins by gamma counting; format: ADME, organism-based; conditions: in vivo, 0.5 h
# Procedure, shortened: (§2)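 Male Sprague-Dawley rats (n = 3) received 30 μCi of the 18F tracer iv and were dissected at 30 min. Brain regions gamma counted as %dose/g against injected-dose aliquots. Regional uptake expressed as a ratio to cerebellum uptake.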
# Kidney = test: Biodistribution in Sprague-Dawley rat kidney at 30 uCi, iv measured after 30 mins by gamma counting; format: ADME, organism-based; conditions: in vivo, 0.5 h; procedure, shortened: as §1
# Hypothalamus = test: Biodistribution in Sprague-Dawley rat hypothalamus at 30 uCi, iv measured after 30 mins by gamma counting; format: ADME, organism-based; conditions: in vivo, 0.5 h; procedure, shortened: as §1
# Brain = test: Biodistribution in Sprague-Dawley rat brain at 30 uCi, iv measured after 30 mins by gamma counting; format: ADME, organism-based; conditions: in vivo, 0.5 h; procedure, shortened: as §1
# Cortex = test: Biodistribution in Sprague-Dawley rat cortex at 30 uCi, iv measured after 30 mins by gamma counting; format: ADME, organism-based; conditions: in vivo, 0.5 h; procedure, shortened: as §1
# Cerebellum = test: Biodistribution in Sprague-Dawley rat cerebellum at 30 uCi, iv measured after 30 mins by gamma counting; format: ADME, organism-based; conditions: in vivo, 0.5 h; procedure, shortened: as §1
# Nucleic Acid [3] = test: Ratio of drug uptake in hippocampus to cerebellum of Sprague-Dawley rat at 30 uCi, iv measured after 30 mins by gamma counting; format: ADME, organism-based; conditions: in vivo, 0.5 h; procedure, shortened: as §2
# [4] = molecular target: T1, Sodium-dependent dopamine transporter (Homo sapiens, UniProt Q01959); test: Displacement of [125I]IPT from DAT overexpressed in LLC-PK1 cell membrane by competitive binding assay
# T1 sequence (Q01959 whole entry): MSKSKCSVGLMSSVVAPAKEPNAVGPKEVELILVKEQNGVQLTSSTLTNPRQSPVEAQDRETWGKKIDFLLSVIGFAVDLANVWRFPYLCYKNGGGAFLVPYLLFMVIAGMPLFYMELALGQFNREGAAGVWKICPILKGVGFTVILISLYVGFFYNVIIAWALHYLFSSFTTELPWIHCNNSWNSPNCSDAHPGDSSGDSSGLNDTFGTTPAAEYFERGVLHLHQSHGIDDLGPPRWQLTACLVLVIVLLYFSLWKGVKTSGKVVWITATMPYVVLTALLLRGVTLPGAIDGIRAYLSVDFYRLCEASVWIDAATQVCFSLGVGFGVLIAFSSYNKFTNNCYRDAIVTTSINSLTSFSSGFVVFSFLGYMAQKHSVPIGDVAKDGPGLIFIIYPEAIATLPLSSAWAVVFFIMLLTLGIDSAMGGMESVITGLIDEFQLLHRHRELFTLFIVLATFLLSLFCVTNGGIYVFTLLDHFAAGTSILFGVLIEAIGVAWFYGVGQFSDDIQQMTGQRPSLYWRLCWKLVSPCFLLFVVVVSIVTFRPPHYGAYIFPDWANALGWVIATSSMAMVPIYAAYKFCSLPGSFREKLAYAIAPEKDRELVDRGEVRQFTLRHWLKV
# Muscle tissue = test: Biodistribution in Sprague-Dawley rat muscle at 30 uCi, iv measured after 30 mins by gamma counting; format: ADME, organism-based; conditions: in vivo, 0.5 h; procedure, shortened: as §1
# Blood = test: Biodistribution in Sprague-Dawley rat blood at 30 uCi, iv measured after 30 mins by gamma counting; format: ADME, organism-based; conditions: in vivo, 0.5 h; procedure, shortened: as §1
# Heart = test: Biodistribution in Sprague-Dawley rat heart at 30 uCi, iv measured after 30 mins by gamma counting; format: ADME, organism-based; conditions: in vivo, 0.5 h; procedure, shortened: as §1
# Liver = test: Biodistribution in Sprague-Dawley rat liver at 30 uCi, iv measured after 30 mins by gamma counting; format: ADME, organism-based; conditions: in vivo, 0.5 h; procedure, shortened: as §1
# Bone = test: Biodistribution in Sprague-Dawley rat bone at 30 uCi, iv measured after 30 mins by gamma counting; format: ADME, organism-based, Bone element; conditions: in vivo, 0.5 h; procedure, shortened: as §1
# [5] = molecular target: T1, Sodium-dependent dopamine transporter; test: Binding affinity to DAT
SMILES,logD at 4 min [1],Drug uptake (Striatum),Drug uptake (Lung),Drug uptake (Hippocampus),Ratio (Nucleic Acid [2]),Drug uptake (Kidney),Drug uptake (Hypothalamus),Drug uptake (Brain),Drug uptake (Cortex),Drug uptake (Cerebellum),Ratio (Nucleic Acid [3]),Ki [4],Drug uptake (Muscle tissue),Drug uptake (Blood),Drug uptake (Heart),Drug uptake (Liver),Drug uptake (Bone),Kd [5],Ki [5]
CN(CC[18F])C[C@H]1[C@@H](c2ccc(Cl)cc2)C[C@@H]2CC[C@H]1N2C,1.52,1.07 % ID/g,5.93 % ID/g,0.79 % ID/g,1.63,3.65 % ID/g,0.82 % ID/g,0.72 % ID/g,0.91 % ID/g,0.65 % ID/g,1.21,3.79 nM,0.27 % ID/g,0.1 % ID/g,0.8 % ID/g,3.01 % ID/g,0.43 % ID/g,,
CN(CCC[18F])C[C@H]1[C@@H](c2ccc(Cl)cc2)C[C@@H]2CC[C@H]1N2C,1.72,0.63 % ID/g,11.5 % ID/g,0.54 % ID/g,0.94,4.63 % ID/g,0.63 % ID/g,0.52 % ID/g,0.68 % ID/g,0.66 % ID/g,0.8,2.64 nM,0.22 % ID/g,0.1 % ID/g,1.56 % ID/g,2.08 % ID/g,0.5 % ID/g,,
CN(CCOCC[18F])C[C@H]1[C@@H](c2ccc(Cl)cc2)C[C@@H]2CC[C@H]1N2C,,,,,,,,,,,,4.63 nM,,,,,,,
CN(C)C(=O)[C@H]1[C@@H](c2ccc(Cl)cc2)C[C@@H]2CC[C@H]1N2CC[18F],-0.11,,,,,,,,,,,699 nM,,,,,,,
CN(C)C(=O)[C@H]1[C@@H](c2ccc(Cl)cc2)C[C@@H]2CC[C@H]1N2CCC[18F],-0.07,,,,,,,,,,,135 nM,,,,,,,
CN(C)C[C@H]1[C@@H](c2ccc(Cl)cc2)C[C@@H]2CC[C@H]1N2CC[18F],1.88,,,,,,,,,,,18.3 nM,,,,,,,
CN(C)C[C@H]1[C@@H](c2ccc(Cl)cc2)C[C@@H]2CC[C@H]1N2CCC[18F],1.98,0.49 % ID/g,5.58 % ID/g,0.44 % ID/g,1.1,2.08 % ID/g,0.43 % ID/g,0.39 % ID/g,0.52 % ID/g,0.44 % ID/g,0.99,26.9 nM,0.3 % ID/g,0.14 % ID/g,0.57 % ID/g,0.86 % ID/g,1.04 % ID/g,,
COC(=O)[C@H]1[C@@H](c2ccc(Cl)cc2)C[C@@H]2CC[C@H]1N2C/C=C/[125I],,,,,,,,,,,,,,,,,,1.2 nM,
Cc1ccc([C@H]2C[C@@H]3CC[C@H]([C@H]2C(=O)OCC[18F])N3C/C=C/I)cc1,,,,,,,,,,,,,,,,,,,12 nM
